Experimental data published in ChEMBL document CHEMBL1156068, “Synthesis, pharmacological and antiviral activity of 1,3-thiazepine derivatives” (Eur J Med Chem, 2009).
Active and inactive are the calls of the source. The rule behind the calls is not given here.

Key:
[1] = test system: Yellow fever virus; test: Antiviral activity against Yellow fever virus infected in BHK-21 cells assessed as protection against virus induced cytopathogenicity after 3 to 4 days by MTT assay; type: functional, organism-based
Procedure, shortened: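 BHK cells were seeded at 5 × 10^4 per well and grown overnight to monolayers, then infected at m.o.i. 0.01 in serum-free medium. One hour later, MEM Earle's with 1% FCS (final) and serial compound dilutions were added. After 3–4 days at 37 °C, viability was read by MTT. EC50 is the concentration giving 50% protection from virus-induced cytopathogenicity.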

[2] = test system: Mammalian orthoreovirus 1; test: Antiviral activity against Reo virus type-1 infected in BHK-21 cells assessed as protection against virus induced cytopathogenicity after 3 to 4 days by MTT assay; type: functional, organism-based
Procedure, shortened: (§1)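 Monolayers were grown overnight at 37 °C, 5% CO2: MDBK at 3×10^4 cells/well, BHK at 5×10^4 cells/well. Cells infected at m.o.i. 0.01. After 1 h, serial compound dilutions added in MEM with 1% FCS. Viability read by MTT after 3–4 days at 37 °C. EC50 is the concentration giving 50% protection from cytopathogenicity.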

[3] = test system: Mus musculus; test: Effect on motor coordination in Swiss albino mouse at 200 mg/kg, ip by rotarod test; type: ADME, organism-based; design: dose 200 mg/kg, route intraperitoneal; conditions: in vivo
[4] = test system: Vesicular stomatitis virus; test: Antiviral activity against Vesicular stomatitis virus infected in african green monkey Vero76 cells after 2 days by plaque reduction assay; type: functional, organism-based; conditions: Vero 76
[5] = test system: Mus musculus; test: Decrease in 5-hydroxytryptophan-induced head twitch in Swiss albino mouse at 200 mg/kg, ip measured for 6 two mins interval; type: functional, organism-based; design: dose 200 mg/kg
[6] = test system: Mus musculus; test: Effect on pentylenetetrazole-induced clonic seizures in Swiss albino mouse at 200 mg/kg, ip; type: functional, organism-based; design: dose 200 mg/kg
Procedure, shortened: (§2)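 Mice pretreated i.p. with compound (200 mg kg-1, 0.5% methylcellulose suspension, 60 min), then pentylenetetrazole 110 mg kg-1 s.c. Scored as number of mice with clonic seizures, tonic convulsions, and deaths. Chi-square test with Yates correction.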

[7] = test system: Human alphaherpesvirus 1; test: Antiviral activity against HSV1 infected in african green monkey Vero76 cells after 3 days by plaque reduction assay; type: functional, organism-based; conditions: Vero 76
Procedure, shortened: (§3)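 Vero 76 monolayers (2×10^5 cells/well, overnight) infected to give 50–100 PFU/well. Unadsorbed virus removed, then DMEM with 1% FCS, 0.75% methylcellulose and serial compound dilutions added. Incubated at 37 °C for 3 days (CVB-2, HSV-1) or 5 days (RSV). Fixed and stained with 50% ethanol/0.8% crystal violet in PBS; plaques counted.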

[8] = test system: Mus musculus; test: Effect on amphetamine-induced hyperactivity in Swiss albino mouse at 5 mg/kg, sc administered 30 mins before amphetamine challenge; type: functional, organism-based; design: dose 5 mg/kg
Procedure, shortened: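 Mice received compound i.p. (0.1 LD50, 0.5% methylcellulose suspension) 60 min before test. Amphetamine 5 mg kg-1 s.c. was given 30 min before test. Locomotion of single male Albino Swiss mice recorded in photoresistor actometers for 30 min. Vehicle controls. Student's t-test.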

[9] = test system: Mus musculus; test: Depression of spontaneous locomotor activity in Swiss albino mouse at 0.05 times LD50, ip dose measured for 30 mins; type: functional, organism-based
Procedure, shortened: (§4)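 Spontaneous locomotion of single male Albino Swiss mice recorded in photoresistor actometers for 30 min. Compound given i.p. at 0.05 or 0.1 LD50 as 0.5% methylcellulose suspension 60 min before test. Vehicle controls. Student's t-test.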

[10] = test system: Mus musculus; test: Antinociceptive activity in Swiss albino mouse assessed as protection against acetic acid-induced abdominal constriction at 200 mg/kg, ip measured for 10 mins by writhing test; type: functional, organism-based; design: dose 200 mg/kg; conditions: Abdomen
[11] = test system: Poliovirus 1; test: Antiviral activity against Poliovirus type 1 Sabin infected in african green monkey Vero76 cells after 2 days by plaque reduction assay; type: functional, cell-based; conditions: Vero 76
[12] = test system: Respiratory syncytial virus; test: Antiviral activity against Respiratory syncytial virus infected in african green monkey Vero76 cells after 5 days by plaque reduction assay; type: functional, organism-based; conditions: Vero 76; procedure, shortened: as §3
[13] = organism: Mus musculus; test: Decrease in body temperature in normothermic Swiss albino mouse within 30 to 90 mins; type: ADME, organism-based; conditions: in vivo
[14] = test system: Mus musculus; test: Effect on pentylenetetrazole-induced tonic convulsion in Swiss albino mouse at 200 mg/kg, ip; type: functional, organism-based; design: dose 200 mg/kg; procedure, shortened: as §2
[15] = test system: Coxsackievirus B2; test: Antiviral activity against Coxsackie virus B2 infected in african green monkey Vero76 cells after 3 days by plaque reduction assay; type: functional, organism-based; conditions: Vero 76; procedure, shortened: as §3
[16] = organism: Mus musculus; test: Decrease in body temperature in normothermic Swiss albino mouse within 60 to 120 mins; type: ADME, organism-based; conditions: in vivo
[17] = test system: Vaccinia virus; test: Antiviral activity against Vaccinia virus infected in african green monkey Vero76 cells after 3 days by plaque reduction assay; type: functional, organism-based; conditions: Orthopoxvirus vaccinia; Vero 76
[18] = test system: Bovine viral diarrhea virus 1; test: Antiviral activity against Bovine viral diarrhea virus infected in MDBK cells assessed as protection against virus induced cytopathogenicity after 3 to 4 days by MTT assay; type: functional, organism-based; procedure, shortened: as §1
[19] = test system: Mus musculus; test: Depression of spontaneous locomotor activity in Swiss albino mouse at 0.1 times LD50, ip dose measured for 30 mins; type: functional, organism-based; procedure, shortened: as §4
[20] = test system: Mus musculus; test: Acute toxicity in ip dosed Swiss albino mouse assessed as mortality within 48 hrs; type: organism-based; conditions: in vivo
Procedure, shortened: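 Male Albino Swiss mice (18–30 g) received compound i.p. as a suspension in 0.5% aqueous methylcellulose, 10 mL kg-1. LD50 was calculated by the Litchfield–Wilcoxon method from mortality within 48 h.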

[21] = test system: Mus musculus; test: Effect on motor coordination in Swiss albino mouse at 200 mg/kg, ip by chimney test; type: ADME, organism-based; design: dose 200 mg/kg, route intraperitoneal; conditions: in vivo
[22] = test system: Human immunodeficiency virus 1; test: Antiviral activity against wild type HIV1 3B infected in human MT4 cells assessed as protection against virus induced cytopathogenicity after 4 days by MTT assay; type: functional, organism-based; conditions: Human immunodeficiency virus 1, 3B, MT4, 96 h
Procedure, shortened: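 MT-4 cells (1×10^4/well) in RPMI with serial compound dilutions were infected with HIV-1 (100 CCID50; m.o.i. 0.01). After 4 days, viability was measured by MTT. EC50 is the concentration giving 50% protection from virus-induced cytopathogenicity. Compounds were prepared as 100 mM DMSO stocks diluted in medium.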

[23] = Cytotoxicity against human MT4 cells assessed as reduction of cell viability after 96 hrs by MTT assay; type: cell-based
Procedure, shortened: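 Exponentially growing, mock-infected MT-4 cells were seeded at 1×10^5 cells mL-1 in RPMI-1640 with 10% FCS and penicillin/streptomycin, with serial compound dilutions. Incubated 96 h at 37 °C, 5% CO2, then viability read by MTT. CC50 is the concentration reducing viability by 50%.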

CC1=CC2C(C(C)C)CC1C1C(=O)N(N3CCCCS/C3=N\c3ccc(C)cc3)C(=O)C21 (stereo unspecified)
Activity [1]: inactive | Activity [2]: inactive | Activity [3]: Non-toxic | Activity [4]: inactive | Activity [5]: inactive | Activity [6]: inactive | Activity [7]: inactive | Activity [8]: inactive | Activity [9]: inactive | Activity [10]: inactive | Activity [11]: inactive | Activity [12]: inactive | Activity [13]: Toxic | Activity [14]: inactive | Activity [15]: inactive | Activity [16]: Toxic | Activity [17]: inactive | Activity [18]: inactive | Activity [19]: Active | Activity [20]: Active | Activity [21]: Non-toxic

CC(C)C12C=CC(C)(CC1)C1C(=O)N(N3CCCCS/C3=N\c3ccc(Cl)c(Cl)c3)C(=O)C12 (stereo unspecified)
Activity [1]: inactive | Activity [2]: inactive | Activity [3]: Non-toxic | Activity [4]: inactive | Activity [5]: Active | Activity [6]: inactive | Activity [7]: inactive | Activity [8]: inactive | Activity [9]: inactive | Activity [10]: inactive | Activity [11]: inactive | Activity [12]: inactive | EC50 [22]: > 100 µM | CC50 at 96 h [23]: > 100 µM | Activity [13]: Toxic | Activity [14]: inactive | Activity [15]: inactive | Activity [16]: Toxic | Activity [17]: inactive | Activity [18]: inactive | Activity [19]: Active | Activity [20]: Active | Activity [21]: Non-toxic

CC(C)C12C=CC(C)(CC1)C1C(=O)N(NC(=S)Nc3ccc(Cl)c(Cl)c3)C(=O)C12 (stereo unspecified)
Activity [1]: inactive | Activity [2]: inactive | Activity [4]: inactive | Activity [7]: inactive | Activity [11]: inactive | Activity [12]: inactive | EC50 [22]: > 59 µM | CC50 at 96 h [23]: 59 µM | Activity [15]: inactive | Activity [17]: inactive | Activity [18]: inactive

CC(C)C12C=CC(C)(CC1)C1C(=O)N(N3CCCCS/C3=N\Cc3ccccc3)C(=O)C12 (stereo unspecified)
Activity [1]: inactive | Activity [2]: inactive | Activity [4]: inactive | Activity [7]: inactive | Activity [11]: inactive | Activity [12]: inactive | EC50 [22]: > 100 µM | CC50 at 96 h [23]: > 100 µM | Activity [15]: inactive | Activity [17]: inactive | Activity [18]: inactive

C=CCNC(=S)NN1C(=O)C2C3CC(C(C)C)C(C=C3C)C2C1=O (stereo unspecified)
Activity [1]: inactive | Activity [2]: inactive | Activity [4]: inactive | Activity [7]: inactive | Activity [11]: inactive | Activity [12]: inactive | EC50 [22]: > 100 µM | CC50 at 96 h [23]: > 100 µM | Activity [15]: inactive | Activity [17]: inactive | Activity [18]: inactive

CC1=CC2C(C(C)C)CC1C1C(=O)N(NC(=S)NCc3ccccc3)C(=O)C21 (stereo unspecified)
EC50 [1]: 41 µM | Activity [2]: inactive | Activity [4]: inactive | Activity [7]: inactive | Activity [11]: inactive | Activity [12]: inactive | EC50 [22]: 30 µM | CC50 at 96 h [23]: 54 µM | Activity [15]: inactive | Activity [17]: inactive | EC50 ([18]; Bovine viral diarrhea virus isolates and strains): 52 µM

CC1=CC2C(C(C)C)CC1C1C(=O)N(NC(=S)Nc3ccc(Cl)cc3)C(=O)C21 (stereo unspecified)
Activity [1]: inactive | Activity [2]: inactive | Activity [4]: inactive | Activity [7]: inactive | Activity [11]: inactive | Activity [12]: inactive | EC50 [22]: > 45 µM | CC50 at 96 h [23]: 45 µM | Activity [15]: inactive | Activity [17]: inactive | Activity [18]: inactive

CC(C)C12C=CC(C)(CC1)C1C(=O)N(NC(=S)Nc3ccc(I)cc3)C(=O)C12 (stereo unspecified)
Activity [1]: inactive | Activity [2]: inactive | Activity [4]: inactive | Activity [7]: inactive | Activity [11]: inactive | Activity [12]: inactive | EC50 [22]: > 100 µM | CC50 at 96 h [23]: > 100 µM | Activity [15]: inactive | Activity [17]: inactive | Activity [18]: inactive

CC(C)C12C=CC(C)(CC1)C1C(=O)N(N3CCCCS/C3=N\c3ccc(Cl)cc3)C(=O)C12 (stereo unspecified)
Activity [1]: inactive | Activity [2]: inactive | Activity [4]: inactive | Activity [7]: inactive | Activity [11]: inactive | Activity [12]: inactive | EC50 [22]: > 32 µM | CC50 at 96 h [23]: 32 µM | Activity [15]: inactive | Activity [17]: inactive | Activity [18]: inactive
